According to ChEMBL document CHEMBL5653614, “Rescue of fragile X syndrome phenotypes in Fmr1 KO mice by the small-molecule PAK inhibitor FRAX486” (Proc Natl Acad Sci U S A, 2013):
Calls of active or inactive are those of the source. The rule behind the calls is not given here.

Assays:
[1] = Drug uptake in FVB.129P2 mouse plasma at 20 mg/kg,sc for 5 days and measured after 24 hrs by LC-MS/MS analysis; type: ADME, organism-based; conditions: in vivo, 120 h, time 5 day
In short: (§1)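 Mice dosed s.c. at 20 mg/kg once daily for up to 5 d; plasma and forebrain sampled 24 h after the last injection. Brain homogenized in 2 volumes of cold PBS; levels measured by LC-MS/MS. n = 3–4, mean ± SEM.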

[2] = Drug uptake in FVB.129P2 mouse brain at 20 mg/kg,sc for 5 days and measured after 24 hrs by LC-MS/MS analysis; type: ADME, organism-based; conditions: in vivo, 120 h, time 5 day; in short: as §1
Mus musculus [3] = assay: Protective activity in Fmr1 knockout FVB.129P2-Fmr1tm1Cgr/J mouse assessed as decrease in apical dendritic spine density in layer II/III pyramidal neurons segment 3 at 20 mg/kg, sc and measured after 8 hrs by Golgi-Cox technique analysis; type: functional, organism-based
In short: (§2)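 Adult male WT and Fmr1 KO FVB mice given 20 mg/kg s.c. or vehicle; brains collected 8 h later and Golgi stained. Apical dendrites of layer II/III pyramidal neurons in temporal cortex, originating 50–100 µm from the soma, were divided into ten 10-µm segments and spines counted. 40–60 neurons from 4–6 mice per group; one-way ANOVA.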

Mus musculus [4] = assay: Protective activity in Fmr1 knockout FVB.129P2-Fmr1tm1Cgr/J mouse assessed as decrease in apical dendritic spine density in layer II/III pyramidal neurons segment 10 at 20 mg/kg, sc and measured after 8 hrs by Golgi-Cox technique analysis; type: functional, organism-based; in short: as §2
Mus musculus [5] = assay: Anti-seizure activity against 124dB loud auditory stimulus induced Fmr1 knockout FVB.129P2-Fmr1tm1Cgr/J mouse model of audiogenic seizure assessed as decrease in sound-induced death due to respiratory arrest at 10 to 30 mg/kg,sc for 8 hrs followed by audiogenic seizure induction by audiogenic seizure assay; type: functional, organism-based; conditions: dose 10-30 mg/kg
In short: (§3)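 Adult male mice (10–17 wk). Single s.c. dose (0, 10, 20 or 30 mg/kg) in 20% (wt/vol) hydroxypropyl-β-cyclodextrin vehicle; AGS induced 8 h later. Mouse acclimated 2 min in a clear acrylic two-chamber box, then exposed to a 124 dB sound. Scored as percentage of animals showing each sequential phase (wild running, seizure, death by respiratory arrest); χ2 test against vehicle.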

Mus musculus [6] = assay: Anti-seizure activity against 124dB loud auditory stimulus induced Fmr1 knockout FVB.129P2-Fmr1tm1Cgr/J mouse model of audiogenic seizure assessed as decrease in sound-induced wild running at 10 mg/kg,sc for 8 hrs followed by audiogenic seizure induction by audiogenic seizure assay (Rvb=100%); type: functional; parameters: scale not given: the % may be the effect or the level left; in short: as §3
Mus musculus [7] = assay: Anti-seizure activity against 124dB loud auditory stimulus induced Fmr1 knockout FVB.129P2-Fmr1tm1Cgr/J mouse model of audiogenic seizure assessed as decrease in sound-induced wild running at 20 mg/kg,sc for 8 hrs followed by audiogenic seizure induction by audiogenic seizure assay (Rvb=100%); type: functional; parameters: scale not given: the % may be the effect or the level left; in short: as §3
Mus musculus [8] = assay: Anti-seizure activity against 124dB loud auditory stimulus induced Fmr1 knockout FVB.129P2-Fmr1tm1Cgr/J mouse model of audiogenic seizure assessed as decrease in sound-induced seizure at 10 mg/kg,sc for 8 hrs followed by audiogenic seizure induction by audiogenic seizure assay (Rvb=100%); type: functional; parameters: scale not given: the % may be the effect or the level left; in short: as §3
Mus musculus [9] = assay: (§4) Anti-seizure activity against 124dB loud auditory stimulus induced Fmr1 knockout FVB.129P2-Fmr1tm1Cgr/J mouse model of audiogenic seizure assessed as decrease in sound-induced seizure at 20 mg/kg,sc for 8 hrs followed by audiogenic seizure induction by audiogenic seizure assay (Rvb=100%); type: functional; parameters: scale not given: the % may be the effect or the level left; in short: as §3
Mus musculus [10] = assay: Anti-seizure activity against 124dB loud auditory stimulus induced Fmr1 knockout FVB.129P2-Fmr1tm1Cgr/J mouse model of audiogenic seizure assessed as decrease in sound-induced seizure at 30 mg/kg,sc for 8 hrs followed by audiogenic seizure induction by audiogenic seizure assay (Rvb=100%); type: functional; parameters: scale not given: the % may be the effect or the level left; in short: as §3
Mus musculus [11] = assay: as §4, with “5 days” for “8 hrs”, “induction after 8 hrs post-treatment” for “induction”, “(Rvb=96%)” for “(Rvb=100%)”; type: functional; parameters: scale not given: the % may be the effect or the level left; conditions: time 5 day
In short: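 Adult male Fmr1 KO mice given 10 or 20 mg/kg s.c. daily for 5 d in 20% hydroxypropyl-β-cyclodextrin vehicle. AGS assay run 8 h after the final injection: 2 min acclimation in an acrylic chamber, then a 124 dB auditory stimulus. Incidence of wild running and seizure recorded; χ2 comparison with vehicle.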

Mus musculus [12] = assay: Anti-seizure activity against 124dB loud auditory stimulus induced Fmr1 knockout FVB.129P2-Fmr1tm1Cgr/J mouse model of audiogenic seizure assessed as decrease in sound-induced seizure at 20 mg/kg,sc and measured after 5 days by audiogenic seizure assay (Rvb=100%); type: functional; parameters: scale not given: the % may be the effect or the level left; conditions: time 5 day
In short: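 Fmr1 KO mice received one s.c. dose of vehicle or 20 mg/kg in hydroxypropyl-β-cyclodextrin; the AGS assay (124 dB stimulus after 2 min acclimation) was run 5 d later. Seizure incidence recorded.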

Mus musculus [13] = assay: Protective activity in Fmr1 knockout FVB.129P2-Fmr1tm1Cgr/J mouse model of Fragile X syndrome assessed as decrease in horizontal movements at 20 mg/kg, sc for 5 days and measured for 30 mins by open field assay; type: functional, organism-based; conditions: time 5.0 day
In short: (§5)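 Adult male WT and Fmr1 KO mice dosed s.c. at 20 mg/kg or vehicle for 5 d; tested 4–5.5 h after dosing. Single mouse in a novel open field for 30 min, tracked by infrared sensors in 1-min bins; bar-graph values averaged over minutes 18–30. Mice beyond 2 SD in total distance, or immobile for 5 consecutive minutes, were excluded.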

Mus musculus [14] = assay: Protective activity in Fmr1 knockout FVB.129P2-Fmr1tm1Cgr/J mouse model of Fragile X syndrome assessed as decrease in counterclockwise revolutions at 20 mg/kg, sc for 5 days by open field assay; type: functional, organism-based; conditions: time 5.0 day; in short: as §5
Mus musculus [15] = assay: Protective activity in FVB.129P2-Pde6b+ Tyr c-ch/AntJ wild type mouse assessed as decrease in distance travelled at 20 mg/kg, sc for 5 days and measured during 18 to 30 mins by open field assay; type: functional, organism-based; conditions: time 5.0 day; in short: as §5
Mus musculus [16] = assay: Protective activity in FVB.129P2-Pde6b+ Tyr c-ch/AntJ wild type mouse assessed as decrease in time spent in moving at 20 mg/kg, sc for 5 days and measured for 30 mins by open field assay; type: functional, organism-based; conditions: time 5.0 day; in short: as §5
Mus musculus [17] = assay: Protective activity in FVB.129P2-Pde6b+ Tyr c-ch/AntJ wild type mouse assessed as decrease in stereotypy count at 20 mg/kg, sc for 5 days by open field assay; type: functional, organism-based; conditions: time 5.0 day; in short: as §5
Mus musculus [18] = assay: Protective activity in FVB.129P2-Pde6b+ Tyr c-ch/AntJ wild type mouse assessed as balance on accelerating rotarod at 20 mg/kg, sc and measured for 4 to 5.25 hrs by rotarod test; type: functional, organism-based; conditions: time 4-5.25 hrs
In short: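 Adult male WT and Fmr1 KO mice tested 4–5.5 h after s.c. 20 mg/kg or vehicle. Latency to fall or jump off the rotating cylinder recorded (max 3 min). Three trials per mouse, 30–40 min apart; per-mouse average latency compared.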

Drug uptake [1]: Active
Drug uptake [2]: Active
SMILES: CCn1c(=O)c(-c2ccc(Cl)cc2Cl)cc2cnc(Nc3ccc(N4CCNCC4)c(F)c3)nc21
Activity (Mus musculus [3]): Active
Activity (Mus musculus [4]): inactive
Activity (Mus musculus [5]): Dose-Dependent Effect
Activity (Mus musculus [6]): 80%
Activity (Mus musculus [7]): 25%
Activity (Mus musculus [8]): 80%
Activity (Mus musculus [9]): 25%
Activity (Mus musculus [10]): 0%
Activity (Mus musculus [11]): 42%
Activity (Mus musculus [12]): 100%
Activity (Mus musculus [13]): Active
Activity (Mus musculus [14]): Active
Activity (Mus musculus [15]): Active
Activity (Mus musculus [16]): Active
Activity (Mus musculus [17]): Active
Activity (Mus musculus [18]): inactive
